# TAAR1 antagonist = antagonists of human TAAR1. Q96RJ0. CHO RD-HGA16 TAAR1, Fluo-8 calcium fluorescence, antagonist. inhibition, % at 3 µM. hit rate 1.5% among 360,000. AID 624466;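 active = inhibition above a per-plate cutoff, the mean inhibition of test compounds on that plate plus 3 SD, cut at about 49% in these data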;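 also: 0% = DMSO plus EC80 beta-PEA response and 100% = DMSO alone without agonist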
# Target sequence (Q96RJ0 whole entry, looked up): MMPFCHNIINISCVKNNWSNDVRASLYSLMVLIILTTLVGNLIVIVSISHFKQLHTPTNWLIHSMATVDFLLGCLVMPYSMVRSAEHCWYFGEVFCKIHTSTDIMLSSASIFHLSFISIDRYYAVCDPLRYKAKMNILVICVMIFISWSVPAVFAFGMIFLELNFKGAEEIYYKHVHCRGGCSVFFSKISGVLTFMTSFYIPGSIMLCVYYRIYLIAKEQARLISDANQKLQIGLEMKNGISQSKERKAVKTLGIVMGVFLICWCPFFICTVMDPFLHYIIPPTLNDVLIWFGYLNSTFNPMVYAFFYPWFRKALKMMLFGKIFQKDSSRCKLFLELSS
#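 Assay system: CHO-derived RD-HGA16 cells stably expressing human TAAR1 plus Gα16. Timing: 140 s kinetic read after compound, 140 s after agonist. Technique: kinetic Fluo-8 calcium fluorescence measurement. Measure: % inhibition of agonist calcium response.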
# HCV core dimer = HCV core protein dimerization inhibition. TR-FRET GST/Flag-core106 dimerization, 1536-well. inhibition, % at 5 µM. hit rate 0.33% among 300,000. AID 1899;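 active = inhibition above the mean of all tested compounds plus 3 SD, set per screening campaign, cut at about 45% in these data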
#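 System: GST/Flag-tagged HCV core106 proteins. Incubation: compound-protein-antibody incubation 4 h at 22.5 °C. Technique: HTRF with 340 nm excitation, 617/671 nm emission. Medium: KF-containing HEPES buffer, pH 7.45, DTT, CHAPS, BSA. Read-out: inhibition (%) from 671 over 617 nm ratio. Also added: Eu(K)-anti-GST 90 ng/mL plus XL665-anti-Flag 1 µg/mL.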
# HCV NS3 hel inh = inhibitors of Hepatitis C virus NS3 helicase; NS3 helicase DNA unwinding, Cy5 molecular beacon fluorescence; inhibition, % at 10.9 µM; hit rate 0.56% among 290,000; AID 1800;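 active = inhibition above the mean of all tested compounds plus 3 SD, set per campaign, cut at about 35% in these data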;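 also: 0% = DMSO wells and 100% = thioflavine S control wells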
#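 Material: hepatitis C virus NS3 helicase domain fragment enzyme; measured by: Cy5 fluorescence, 0 and 60 min reads; control set: DMSO and thioflavine S; incubation: 60 min unwinding reaction at 25 °C after ATP addition; read-out basis: % inhibition from 60/0 min fluorescence ratio, DMSO 0%, thioflavine S 100%; repeats: singlicate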
# TAAR1 agonist = agonists of human TAAR1 | CHO RD-HGA16 TAAR1, Fluo-8 calcium fluorescence; vehicle wells 0%, saturating PEA agonist 100% | Q96RJ0 | hit rate 0.99% among 360,000 | activation, % at 3 µM;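 active = activation above the mean activation of all test compounds in the run plus 3 SD, cut at about 38% in these data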
#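 test system = CHO RD-HGA16 cells carrying human TAAR1 plus Gα16 | schedule = 17-24 h seeding, 75 min 37 °C dye, 30 min RT | compound dosing = 3 µM single concentration | control set = DMSO and PEA EC100 | replicates = n 1 | signal = Fluo-8 fluorescence, 5 s baseline then 140 s kinetic read | measure = percent activation vs PEA EC100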
# rCAG binder = molecules binding r(CAG) RNA repeats; r(CAG) RNA repeat, TO-PRO-1 dye displacement fluorescence; inhibition, % at 3 µM; hit rate 1.3% among 370,000; AID 651821;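 active = inhibition above the plate cutoff, the mean of all test compounds on that plate plus 3 SD, cut at about 35% in these data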;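 also: 0% = DMSO alone and 100% = 100 µM mitoxantrone as full dye displacement; higher means more dye released from RNA so lower well fluorescence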
# An asterisk follows results filed as active; x = no result shown; ! = a repeat was not active. Only some compounds are listed: those with a hit (about 3.7% of all), similar ones and a draw of the others.
SMILES,TAAR1 antagonist,HCV core dimer,HCV NS3 hel inh,TAAR1 agonist,rCAG binder
CCc1sc(-c2c(C#N)c(N)nc3c2CCCCCC3)cc1[N+](=O)[O-],-1,6,-2,53*,-1
N#Cc1ccc(-c2ccc(OCC(O)Cn3nnc4ccccc43)cc2)cc1 (stereo not drawn),56*,7,-8,13,-4
O=C(O)CCCNc1cc(N2CCC3(CC2)OCCO3)c2noc3c2c1C(=O)c1ccccc1-3,x,-32,37*,x,x
O=C(O)c1cccc(NC(=O)c2ccccc2)c1,-22,x,x,1,0
COc1ccc(/C=C2\SC(=S)N(NC(=O)c3ccncc3)C2=O)cc1OC,x,-11,1,x,x
COc1ccc(CC(=O)Nc2ccccc2N2CCCC2)cc1OC,-33,-21,0,4,-5
CCCSC1=N/C(=C\C=C\c2ccco2)C(=O)S1,6,44,25,-3,76*
Cc1ccc(C)c(C(O)c2ncc(-c3ccc(C(F)(F)F)cc3)[nH]2)c1 (stereo not drawn),49*,x,x,22,-2
CC(=O)OCCCN1C(=O)CCC12CCC(C)CC2 (stereo not drawn),x,x,x,x,0
COc1ccc(CCN(Cc2cccs2)S(=O)(=O)c2ccc(C)s2)cc1OC,x,x,x,x,6
O=C(Nc1ccc(Cl)cc1)Nc1cccnc1,40,5,1,48*,0
Cc1ccsc1CCNC(=O)C1CCC(=O)N(CCc2cccc(F)c2)C1 (stereo not drawn),-13,3,0,9,-6
Cc1cc(/C=C2\NC(=S)N(C)C2=O)ccc1N1CCCC1,83*,-35,11,142*,-2
O=C(NC[C@@H]1CCCO1)c1cccc2c1C(=O)c1ccc(N3CCOCC3)cc1S2(=O)=O,44,x,x,17,-6
O=C(C1CCCN(S(=O)(=O)c2cccc3ccccc23)C1)N1CCN(Cc2ccccc2)CC1 (stereo not drawn),x,x,x,x,5
Cc1oc(-c2ccccc2F)nc1CS(=O)(=O)CC(=O)NCCCc1ccccc1,-16,-5,-5,16,6
CCOC(=O)CNC(=O)N(C)[C@H]1C[C@H]2c3[nH]c4c(-c5cccc(C)c5)cccc4c3CCN2C(=O)[C@H]1[C@H](C)O,x,x,x,x,5
Cc1ncc(CO)c2c1Oc1nc(-c3ccccc3)nc(SCC(=O)N3CCCCC3)c1C2,41,20,4,9,19
COc1cccc(C(=O)Nc2nnc(S(=O)(=O)N3CCCC3)s2)c1,-3,-8,0,0,24
O=C(CSc1nc2ccc(N3CCOCC3)cc2c(=O)n1CCc1ccccc1)NCC1CCCO1 (stereo not drawn),52*,8,12,11,1
CCCCCCCCN1C(=O)[C@@H](CC(=O)NCCCOCCCC)C[C@@]2(C(=O)OC)C1=C[C@H](COCc1ccccc1)O[C@@H]2C,x,x,x,x,7
COc1ccc(CNC(=O)C2CCN(c3cc(C(=O)Nc4cccc(OC)c4)ccn3)CC2)cc1,49*,1,-12,3,0
O=C(C[n+]1cc(-c2ccccc2)n2c1CCC2)Nc1nc(-c2ccccc2)cs1,-14,-11,-62,1,18
COc1ccccc1Nc1nc(-c2cccs2)cs1,11,9,12,2,35*
O=C(/C=C/c1ccco1)c1cccc([N+](=O)[O-])c1,9,x,x,-1,39*
SMILES,TAAR1 antagonist,HCV core dimer,HCV NS3 hel inh,TAAR1 agonist,rCAG binder
COC(=O)[C@]12C[C@H](CC(=O)N3CCOCC3)C(=O)N(CCC3=CCCCC3)C1=C[C@H](C(C)C)O[C@@H]2C1CC1,x,x,x,x,3
CC(=O)NCCc1nc2ccccc2n1CCOc1ccccc1,-23,2,-3,39*,-6
CNc1nc(NCc2ccc(C)cc2C)c2sccc2n1,-10,x,x,22,3
COCCCN1C(=O)[C@H](CC(=O)NCc2cccc(C(F)(F)F)c2)[C@]2(C(=O)OC)CCCCC=C12,x,x,x,x,0
C=C(C)CSc1nc2sc(C)c(C)c2c(=O)n1C,x,x,x,x,1
COc1ccc(C2/C=C\CN(S(=O)(=O)c3cccc4cccnc34)CC(=O)N2Cc2ccc(F)cc2)cc1 (stereo not drawn),50*,8,x,13,7
COc1ccc(S(=O)(=O)N2CCCc3nc(-c4ccc(F)cc4)ccc32)cc1,12,x,x,-2,0
CC(C)c1nnc(N2C(=O)C(O)=C(C(=O)c3cccs3)C2c2ccccc2)s1 (stereo not drawn),25,x,6,40*,-73
COC(=O)[C@]12C[C@H](CC(=O)NCCc3ccccc3OC)C(=O)N(Cc3ccc4c(c3)OCO4)C1=C[C@H](C(C)(C)C)O[C@@H]2C,2,x,x,15,2
COc1ccc(N2CCN(C(=O)c3ccc4c(c3)NC(=O)C(CSCc3c(F)cccc3Cl)N4)CC2)cc1 (stereo not drawn),x,67*,8,x,x
C[C@@H](O)CNC(=O)c1[nH]cnc1C(=O)Nc1ccc(CNC(=O)OC(C)(C)C)cc1,49*,x,x,8,-2
COc1cc(NC(=O)c2cc(C)on2)cc(C(=O)Nc2cccc(C(F)(F)F)c2)c1,54*!,2,x,6,4
CCN1C(=O)N/C(=C/c2ccc(Sc3ccc(C)cc3)o2)C1=O,65*,3,0,18,3
COc1cccc(Nc2nc(C(N)C(C)C)cs2)n1 (stereo not drawn),-16,x,x,19,11
COc1ccccc1C1C(C(C)=O)=C(C)N=c2s/c(=C\c3cc(OC)c(OC)c(OC)c3)c(=O)n21 (stereo not drawn),-22,0,-13,4,2
CCC1=NN2C(=N)/C(=C/c3ccc(OS(=O)(=O)c4ccccc4)c(OC)c3)C(=O)N=C2S1,2,10,-1,-2,26
Cc1ccc(NC(=O)C2CCN(S(=O)(=O)c3ccc4c(c3)NC(=O)C(C)S4)CC2)cc1C (stereo not drawn),50*,17,-16,1,8
Cc1ccc2c(c1)c(=O)c1c3n2CCN(C(=O)CCl)C3CC1 (stereo not drawn),-9,47*,1,0,22
CC1=NN(c2ccccc2)C(=O)/C1=C\N1CC(C)OC(C)C1 (stereo not drawn),70*,-5,-3,98*,2
COC(=O)C1=C(C)NC(C)=C(C(=O)OCCN(C)Cc2ccccc2)C1c1cccc([N+](=O)[O-])c1 (stereo not drawn),49*,-4,-53,-1,2
COc1ccc(-c2cc(C(=O)NCCc3ccc(S(N)(=O)=O)cc3)c3ccccc3n2)cc1,54*,6,0,8,18
O=S(=O)(O)c1ccc(O)c2cc(Nc3ccccc3)ccc12,-20,x,x,1,97*
CCOC(=O)c1ccc(-n2[nH]c(-c3ccccc3)cc2=O)cc1,-1,-1,9,5,49*
Clc1ccc([C@H]2OC[C@@]3(CNCC4CC4)CS[C@H](c4ccc(Cl)cc4)N23)cc1,x,x,x,x,2
COCCNC(=O)[C@]1(C#N)CC(=O)N(C)[C@@H]1c1ccccc1,x,x,x,x,0

# High-throughput results (PubChem BioAssay)
